Bioassay records deposited in PubChem by The Scripps Research Institute Molecular Screening Center.
In the library only some 3% were active in any assay of this set; here they are far more common.
HTR1A agonist: agonists of human 5-HT1a serotonin receptor; P08908; CHO 5-HT1a Ga15 NFAT-bla reporter, FRET ratio; 0% basal, 100% maximal reference agonist; activation, % at 10 µM; 65,000 compounds, 0.56% hits; AID 567;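 active = activation above the screen-wide mean activation plus 3 SD, cut at about 19% in these data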;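 also: 0% = DMSO wells and 100% = 5-CT at EC100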
HTR1E antagonist: antagonists of human 5-HT1E serotonin receptor; CHO 5-HT1E Ga15 NFAT-bla reporter, FRET, antagonist; inhibition, % at 6 µM; 65,000 compounds, 0.99% hits; AID 571;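 active = inhibition above a set limit, the mean inhibition across every tested compound plus 3 SD, cut at about 29% in these data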;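 also: signal is the 460 over 535 nm emission ratio of beta-lactamase substrate; 0% = agonist plus DMSO wells and 100% = wells without agonist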
5HT1a antag: 5-HT1a (human) receptor antagonism; inhibition, % at 10 µM; 62,000 compounds, 0.68% hits; CHO 5-HT1a Ga15 NFAT-bla reporter, antagonist mode; AID 612;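 active = inhibition above the mean of all tested compounds plus 3 SD, cut at about 43% in these data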;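 also: receptor stimulated by 5-CT agonist at 100 nM near EC80; beta-lactamase reporter measured by ratiometric fluorescence of a cleavable substrate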
S1P3 agonist: S1P3 (human) receptor agonism; Q99500; S1P3 NFAT-BLA reporter cells, FRET ratio; relative to 1 µM S1P, basal subtracted; activation, % at 4.5 µM; 60,000 compounds, 0.1% hits;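 active = activation above the screen-wide mean plus 3 SD, cut at about 4.5% in these data, passing the limit was not always enough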
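material = human S1P3 NFAT-BLA reporter CHO cells | schedule = 4 h compound at 37 °C, 2 h substrate at RT | measured by = fluorescent BLA substrate, ex 405 nm, em 460/535 nm ratio | controls = 1 µM S1P reference | replication = primary once, confirmation triplicate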
HTR1E agonist: activates the human 5-HT1E serotonin receptor; AID 574; P28566; 65,000 compounds, 0.69% hits; activation, % at 6 µM; CHO 5-HT1E Ga15 NFAT-bla reporter, FRET; 0% DMSO wells, 100% control agonist wells;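 active = activation above a set limit, the screen-wide mean activation plus 3 SD, cut at about 8.5% in these data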;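 also: 100% = positive control agonist at 1 µM giving full maximal response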
S1P1 ag pot: activates or potentiates agonism at human S1P1 receptor | activation, % at 9.5 µM | S1P1 CRE-bla cells, forskolin, beta-lactamase FRET, potentiator mode; S1P1 agonist co-added at EC20, 2 nM; 100% = saturating reference agonist, 0% = basal | 56,000 compounds, 0.57% hits | P21453;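 active = activation above a cutoff set at the mean activation of all tested compounds plus 3 SD, cut at about 54% in these data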;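 also: forskolin at 4 µM as EC80 and the EC20 agonist is SEW2871; 100% = SEW2871 at its EC100 plus forskolin at EC80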
Target sequence (P21453 whole entry, looked up): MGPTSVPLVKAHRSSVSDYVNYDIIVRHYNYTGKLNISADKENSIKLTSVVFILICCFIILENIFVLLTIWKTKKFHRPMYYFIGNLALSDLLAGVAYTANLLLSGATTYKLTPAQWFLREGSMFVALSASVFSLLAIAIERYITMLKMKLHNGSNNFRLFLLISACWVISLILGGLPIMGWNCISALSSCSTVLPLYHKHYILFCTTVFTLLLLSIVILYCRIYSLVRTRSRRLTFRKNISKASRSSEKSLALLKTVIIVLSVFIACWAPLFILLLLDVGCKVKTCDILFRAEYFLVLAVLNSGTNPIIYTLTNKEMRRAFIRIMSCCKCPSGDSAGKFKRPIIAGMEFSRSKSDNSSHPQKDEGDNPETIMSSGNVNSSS
Starred values were filed as active, the others as inactive; · = no result shown.

SMILES | HTR1A agonist | HTR1E antagonist | 5HT1a antag | S1P3 agonist | HTR1E agonist | S1P1 ag pot
O=C(Oc1ccc(-n2cnnn2)cc1)c1ccco1 | 1 | 3 | -19 | 0 | 1 | 2
O=C(O)C1CCCCC1C(=O)NCCc1ccc(Cl)cc1 (centres undefined) | -4 | -13 | -1 | 0 | 21* | -2
CCOC(=O)c1ccoc1CSCc1ccc(C(=O)OC)o1 | 0 | 7 | 2 | 0 | 0 | 20
COCCCNC(=O)c1c(N)n(/N=C/c2cccs2)c2nc3ccccc3nc12 | 86* | -31 | · | 3 | 26* | -123
O=C(NCC1CCCO1)C1C2C=CC3(CN(Cc4cccs4)C(=O)C13)O2 (centres undefined) | -1 | 2 | 7 | -1 | 29* | -11
CC(C)C[C@H](N)c1nnc(S(=O)(=O)Cc2cccc(F)c2)o1 | -1 | 20 | 58* | -2 | 0 | 2
O=C(CN1C(=O)COc2ccccc21)N(CCCN1CCOCC1)CC1CC=CCC1 (centres undefined) | -1 | 7 | 6 | 0 | 0 | 8
CCOC(=O)c1cc2c(ccn2C)n1Cc1ccccc1C | -2 | 29 | 44* | -1 | 0 | -8
CCOC(=O)C1C(=O)CC(C)(O)C(C(=O)OCC)C1/C=C/c1ccccc1 (centres undefined) | 1 | -7 | 22 | -3 | 0 | -9
OCC#CCSc1nnc(-c2ccncc2)o1 | -2 | -3 | -1 | -2 | 1 | -6
COCCCNC(=O)CCCn1c(=O)c2ccccc2n(CC(=O)Nc2c(C)cc(C)cc2C)c1=O | -3 | 0 | 7 | -1 | 43* | 5
OCc1cn(-c2ccccc2)nc1-c1ccc(-c2nn(-c3ccccc3)cc2CO)cc1 | 1 | 9 | 7 | · | 0 | ·
CC1(C)Cn2c(nnc2-c2cccc(O)c2)S1 | 2 | -10 | 23 | 0 | -2 | 10
c1ccc(Nc2nc(-c3cccs3)cs2)nc1 | 0 | -10 | 24 | 0 | 0 | 16
Cc1ccc2c(c1)c1c(n2CC(O)Cn2c(C)nc3ccccc32)C(=O)CCC1 (centres undefined) | 73* | -9 | 29 | -2 | 0 | -28
CCc1nc(N)c(C#N)c(-c2ccncc2)c1C | 1 | 5 | -13 | -1 | 1 | -36
CCc1ccccc1N(C(=O)CCC(=O)Nc1cc(C)on1)C(C(=O)NC1CCCC1)c1ccco1 (centres undefined) | -1 | -2 | 13 | 0 | 0 | -6
COc1ccc(C2C3=C(CC(C)(C)CC3=O)Oc3ncn4nc(-c5cccnc5)nc4c32)cc1 (centres undefined) | -6 | -7 | -7 | -1 | 1 | -24
Cc1ccc(OCc2nc(-c3ccccc3)no2)c(C)c1 | -2 | -4 | -1 | -1 | 0 | 78*
Cc1csc2c(C#N)c(=O)c3c(n12)CCC3 | 1 | 7 | -3 | 0 | -1 | 4
NC(=O)c1cc2ccc(O)cc2oc1=Nc1ccccc1 | 99* | -48 | -322 | 6 | 50* | -277
CC(C)C[C@H](N)c1nnc(S(=O)(=O)Cc2ccc(F)cc2)o1 | 0 | 43* | 88* | -2 | 0 | 5
CN(C)CCCN1c2ccccc2Sc2ccc(Cl)cc21 | 1 | -7 | · | -2 | 8.7* | -6
CC(Sc1nnc(N)s1)c1ccccc1Cl (centres undefined) | -2 | 8 | 6 | 0 | 0 | -15
COc1cccc(NC(=O)CSc2ncnc3c2oc2ccccc23)c1 | 2 | 31* | 6 | -2 | -1 | -5
SMILES | HTR1A agonist | HTR1E antagonist | 5HT1a antag | S1P3 agonist | HTR1E agonist | S1P1 ag pot
Cc1ccc(Nc2nc(N)nc(CN3CCN(C)CC3)n2)cc1C | 1 | 5 | 1 | 0 | 0 | -21
COc1ccccc1Oc1ccc2c(c1)C(=O)N(c1cccc(O)c1)C2=O | -1 | 2 | 13 | -2 | 1 | 94*
Cc1cc(/C=N/n2cnnc2)c(C)n1-c1cccc(Cl)c1 | -1 | -3 | -1 | 1 | -1 | -10
CCC(c1nnnn1Cc1ccc2c(c1)OCO2)N1CCN(c2ccc(F)cc2)CC1 (centres undefined) | -2 | 8 | 44* | -2 | -1 | -7
COc1ccccc1C1CC(=O)Nc2cc3c(cc21)OCCO3 (centres undefined) | 0 | 47* | 27 | -1 | -1 | -1
Cc1ccc(CNC(=O)C2CCN(S(=O)(=O)c3cccs3)CC2)o1 | 1 | 1 | 2 | -1 | -1 | -13
CCCCN(C)CCCNC(=O)Cn1c(=O)sc2ccccc21 | -2 | -5 | 12 | · | 70* | ·
CCOc1ccc(-c2nnc(-c3cccs3)o2)cc1OCC | 1 | -7 | -5 | 0 | 0 | 104*
Cc1c(C(=O)NCCc2ccccc2)oc2ccc(S(=O)(=O)N3CCOCC3)cc12 | 1 | 0 | -4 | · | 0 | ·
Clc1cccc(-c2nnc(SCc3nc4ccccc4[nH]3)n2Cc2ccco2)c1 | 1 | 15 | 27 | 0 | 1 | -16
COc1ccc2[nH]c(O)c(NC(C)=O)c2c1 | -1 | 5 | -3 | -1 | 13* | 5
CCOC(=O)Cc1csc(NC(=O)CCNS(=O)(=O)c2ccc3c(c2)CCC(=O)N3)n1 | 1 | 5 | -10 | 0 | -1 | -2
Cc1c(C(=O)O)c2cc(O)ccc2n1-c1ccccc1 | -4 | 16 | 13 | 0 | -2 | 7
Cc1cc(C)cc(OCC(=O)Nc2cccc(-c3nnc(-c4ccco4)o3)c2)c1 | 20* | -9 | -12 | 0 | 0 | ·
COc1ccc(C2=CC(c3ccc(OC)c(OC)c3)n3nnnc3N2)c(OC)c1 (centres undefined) | 0 | 29* | 6 | 0 | 0 | -57
Cc1noc(C)c1S(=O)(=O)N(CC(=O)Nc1ccc2c(c1)OCO2)c1ccc(C(C)C)cc1 | 0 | 3 | 15 | -2 | 0 | 79*
O=C(NCCc1c[nH]c2ccccc12)C(F)(F)C(F)F | 0 | 11 | 9 | -1 | 26* | 6
CCN(CC)c1nc(Nc2ccc(Cl)cc2)nc(OCC#N)n1 | 1 | 33* | 31 | -1 | 0 | -16
COc1nc(NCCc2ccc(OC)c(OC)c2)nc(OC)n1 | 1 | -5 | 12 | -2 | 0 | -10
CN(C)S(=O)(=O)c1ccc(S(=O)(=O)N(Cc2ccco2)Cc2ccccc2Cl)cc1 | -2 | 32* | 22 | -2 | -1 | 9
O=C1NC2NC(=O)N(C(Cc3ccccc3)C(=O)O)C2N1 (centres undefined) | -1 | 2 | 3 | 1 | 1 | -11
OCCN1CCN(CCCN2c3ccccc3Sc3ccc(Cl)cc32)CC1 | -4 | 0 | · | -3 | 0 | -12
